Test results: ChEMBL document CHEMBL1140692, “Toward the development of chemoprevention agents. Part II: Chemo-enzymatic synthesis and anti-inflammatory activities of a new class of 5-amino-2-substitutedphenyl-1,3-dioxacycloalkanes” (Bioorg Med Chem, 2007)

Tests used:
Mus musculus [1] = test: Gastrointestinal toxicity in mouse assessed as tail bleeding time at 200 mg/kg, po after 90 mins; type: organism-based; parameters: dose 200 mg/kg, route oral; settings: in vivo, 1.5 h
Procedure, shortened: (§1)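 Male mice (18–22 g) are dosed orally and compared with an NS group. At 30, 45, 60 and 90 min after dosing, each mouse is restrained in a tube holder and a 2-mm cut is made on the tail. Blood is wiped away every 30 s until flow stops, and the time to cessation is recorded.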

Mus musculus [2] = test: Gastrointestinal toxicity in mouse assessed as tail bleeding time at 200 mg/kg, po after 45 mins; type: organism-based; parameters: dose 200 mg/kg, route oral; settings: in vivo, 0.75 h; procedure, shortened: as §1
Mus musculus [3] = test: Gastrointestinal toxicity in mouse assessed as tail bleeding time at 200 mg/kg, po after 30 mins; type: organism-based; parameters: dose 200 mg/kg, route oral; settings: in vivo, 0.5 h; procedure, shortened: as §1
Mus musculus [4] = test: Gastrointestinal toxicity in mouse assessed as tail bleeding time at 200 mg/kg, po after 60 mins; type: organism-based; parameters: dose 200 mg/kg, route oral; settings: in vivo, 1 h; procedure, shortened: as §1
[5] = Permeability from basolateral to apical side of human Caco-2 cell membrane; type: ADME, cell-based
[6] = Permeability from apical to basolateral side of human Caco-2 cell membrane; type: ADME, cell-based
Caco-2 = test: Ratio of permeability from apical to basolateral side over basolateral to apical side of human Caco-2 cell membrane; type: ADME, cell-based
[7] = Inhibition of bovine brain PKC; parameters: species or system Bos taurus

Row | SMILES | Time (Mus musculus [1]) | Time (Mus musculus [2]) | Time (Mus musculus [3]) | Time (Mus musculus [4]) | Papp B→A [5] | Papp A→B [6] | Ratio (Caco-2) | IC50 [7]
1 | Cc1ccc([C@@H]2OC[C@@H](N)[C@H](C)O2)cc1 | 117.7 s | 118.5 s | 120.4 s | 118.9 s | – | – | – | –
2 | C[C@@H]1O[C@H](c2ccc([N+](=O)[O-])cc2)OC[C@H]1NC(=O)Cc1ccccc1 | – | – | – | – | 6.93 ×10⁻⁶ cm/s | 10.3 ×10⁻⁶ cm/s | 1.49 | –
3 | O=C(Cc1ccccc1)N[C@H]1CO[C@H](/C=C/c2ccccc2)OC1 | – | – | – | – | 7.32 ×10⁻⁶ cm/s | 8.86 ×10⁻⁶ cm/s | 1.21 | –
4 | N[C@H]1CCO[C@@H](c2cccc([N+](=O)[O-])c2)OC1 | 118.6 s | 118.7 s | 120.1 s | 118.5 s | – | – | – | –
5 | N[C@H]1CO[C@@H](c2cccc([N+](=O)[O-])c2)OC1 | 120.2 s | 118.2 s | 119.3 s | 119.1 s | – | – | – | –
6 | C[C@@H]1O[C@H](c2cccc([N+](=O)[O-])c2)OC[C@H]1N | 118.2 s | 118.2 s | 118.9 s | 119.5 s | – | – | – | –
7 | O=C(Cc1ccccc1)N[C@H]1CO[C@@H](/C=C/c2ccccc2)OC1 | – | – | – | – | 7.87 ×10⁻⁶ cm/s | 8.97 ×10⁻⁶ cm/s | 1.14 | –
8 | N[C@H]1CO[C@H](c2cccc([N+](=O)[O-])c2)OC1 | 118.7 s | 118 s | 118.8 s | 118.4 s | – | – | – | –
9 | N[C@H]1CO[C@H](c2ccc(Cl)cc2)OC1 | 119.6 s | 118.9 s | 119 s | 118.7 s | – | – | – | –
10 | C[C@@H]1O[C@H](c2ccccc2)OC[C@H]1N | 118.9 s | 118.9 s | 118.7 s | 118.6 s | – | – | – | –
11 | N[C@H]1CCCO[C@H](c2ccc([N+](=O)[O-])cc2)OC1 | 117.7 s | 120.3 s | 118.6 s | 118.5 s | – | – | – | –
12 | C[C@@H]1O[C@H](c2ccc(Cl)cc2)OC[C@H]1NC(=O)Cc1ccccc1 | – | – | – | – | 6.86 ×10⁻⁶ cm/s | 10.2 ×10⁻⁶ cm/s | 1.48 | –
13 | N[C@H]1CCCO[C@H](c2ccc(Cl)cc2)OC1 | 118.3 s | 118.7 s | 117.9 s | 119.1 s | – | – | – | –
14 | O=C(Cc1ccccc1)N[C@H]1CCO[C@@H](c2cccc([N+](=O)[O-])c2)OC1 | – | – | – | – | – | – | – | 3010 µM
15 | O=C(Cc1ccccc1)N[C@H]1CO[C@H](c2ccc(Cl)cc2)OC1 | – | – | – | – | – | – | – | 2710 µM
16 | N[C@H]1CCCO[C@H](c2cccc([N+](=O)[O-])c2)OC1 | 118 s | 117.9 s | 117.8 s | 121.5 s | – | – | – | –
17 | N[C@H]1CCO[C@H](c2cccc([N+](=O)[O-])c2)OC1 | 118.5 s | 118.6 s | 117.9 s | 119 s | – | – | – | –
18 | Cc1ccc([C@H]2OC[C@@H](N)CO2)cc1 | 118.4 s | 119 s | 118.3 s | 118.7 s | – | – | – | –
19 | C[C@@H]1O[C@H](/C=C/c2ccccc2)OC[C@H]1NC(=O)Cc1ccccc1 | – | – | – | – | 7.15 ×10⁻⁶ cm/s | 8.8 ×10⁻⁶ cm/s | 1.23 | –
20 | N[C@H]1CO[C@@H](c2ccc(Cl)cc2)OC1 | 119.4 s | 118.9 s | 118.5 s | 120.9 s | – | – | – | –
21 | O=C(Cc1ccccc1)N[C@H]1CCO[C@@H](c2ccc([N+](=O)[O-])cc2)OC1 | – | – | – | – | – | – | – | 2980 µM
22 | C[C@@H]1O[C@@H](c2ccc([N+](=O)[O-])cc2)OC[C@H]1NC(=O)Cc1ccccc1 | – | – | – | – | 6.98 ×10⁻⁶ cm/s | 10.4 ×10⁻⁶ cm/s | 1.49 | –
23 | N[C@H]1CO[C@@H](c2ccc([N+](=O)[O-])cc2)OC1 | 119.4 s | 118.7 s | 119.4 s | 120.6 s | – | – | – | –

Row | SMILES | Time (Mus musculus [1]) | Time (Mus musculus [2]) | Time (Mus musculus [3]) | Time (Mus musculus [4]) | Papp B→A [5] | Papp A→B [6] | Ratio (Caco-2) | IC50 [7]
24 | N[C@H]1CCO[C@H](c2ccc(Cl)cc2)OC1 | 118.6 s | 118.5 s | 117.9 s | 119.2 s | – | – | – | –
25 | N[C@H]1CO[C@@H](c2ccccc2)OC1 | 118.7 s | 118.8 s | 119.2 s | 117.6 s | – | – | – | –
26 | N[C@H]1CCO[C@@H](c2ccc([N+](=O)[O-])cc2)OC1 | 117.2 s | 118.5 s | 117.8 s | 117.9 s | – | – | – | –
27 | N[C@H]1CCCO[C@@H](c2ccc([N+](=O)[O-])cc2)OC1 | 117.6 s | 119 s | 118.6 s | 118.4 s | – | – | – | –
28 | N[C@H]1CO[C@H](c2ccc([N+](=O)[O-])cc2)OC1 | 118.9 s | 117.7 s | 119.5 s | 118.6 s | – | – | – | –
29 | O=C(Cc1ccccc1)N[C@H]1CO[C@H](c2ccc([N+](=O)[O-])cc2)OC1 | – | – | – | – | – | – | – | 2850 µM
30 | N[C@H]1CCO[C@H](c2ccc([N+](=O)[O-])cc2)OC1 | 117.9 s | 119 s | 118.5 s | 118.6 s | – | – | – | –
31 | O=C(Cc1ccccc1)N[C@H]1CO[C@@H](c2ccc(Cl)cc2)OC1 | – | – | – | – | – | – | – | 2690 µM
32 | O=C(Cc1ccccc1)N[C@H]1CO[C@@H](c2cccc([N+](=O)[O-])c2)OC1 | – | – | – | – | – | – | – | 2810 µM
33 | N[C@H]1CCCO[C@@H](c2ccc(Cl)cc2)OC1 | 117.8 s | 117.5 s | 119.4 s | 118.4 s | – | – | – | –
34 | N[C@H]1CO[C@H](c2ccccc2)OC1 | 119.6 s | 119.2 s | 119.3 s | 119.7 s | – | – | – | –
35 | N[C@H]1CCO[C@@H](c2ccc(Cl)cc2)OC1 | 119 s | 119.6 s | 118.4 s | 118.6 s | – | – | – | –
36 | O=C(Cc1ccccc1)N[C@H]1CO[C@H](c2cccc([N+](=O)[O-])c2)OC1 | – | – | – | – | – | – | – | 2900 µM
37 | Cc1ccc([C@H]2OC[C@H](N)CO2)cc1 | 117.8 s | 119.2 s | 118.5 s | 119.5 s | – | – | – | –
38 | C[C@@H]1O[C@@H](c2cccc([N+](=O)[O-])c2)OC[C@H]1N | 118.3 s | 119.2 s | 118.9 s | 117.4 s | – | – | – | –
39 | C[C@@H]1O[C@@H](c2ccc(Cl)cc2)OC[C@H]1NC(=O)Cc1ccccc1 | – | – | – | – | 7 ×10⁻⁶ cm/s | 10.2 ×10⁻⁶ cm/s | 1.46 | –
40 | O=C(Cc1ccccc1)N[C@H]1CCO[C@H](c2ccc(Cl)cc2)OC1 | – | – | – | – | – | – | – | 2920 µM
41 | O=C(Cc1ccccc1)N[C@H]1CCO[C@H](c2cccc([N+](=O)[O-])c2)OC1 | – | – | – | – | – | – | – | 2930 µM
42 | O=C(Cc1ccccc1)N[C@H]1CO[C@@H](c2ccc([N+](=O)[O-])cc2)OC1 | – | – | – | – | – | – | – | 2770 µM
43 | O=C(Cc1ccccc1)N[C@H]1CCO[C@@H](c2ccc(Cl)cc2)OC1 | – | – | – | – | – | – | – | 2950 µM
44 | O=C(Cc1ccccc1)N[C@H]1CCO[C@H](c2ccc([N+](=O)[O-])cc2)OC1 | – | – | – | – | – | – | – | 2860 µM
45 | Cc1ccc([C@H]2OC[C@@H](N)[C@H](C)O2)cc1 | 118.7 s | 121 s | 120.9 s | 119.8 s | – | – | – | –
46 | N[C@H]1CCCO[C@@H](c2cccc([N+](=O)[O-])c2)OC1 | 119.3 s | 118.2 s | 119.3 s | 118.5 s | – | – | – | –
